Measurements reported in ChEMBL document CHEMBL4020760, “Discovery of a Small Molecule Probe That Post-Translationally Stabilizes the Survival Motor Neuron Protein for the Treatment of Spinal Muscular Atrophy” (J Med Chem, 2017).
In brackets after ≈: the same amount, converted by molar mass. Activity calls are given as the source filed them. The calls are words filed in the database; no cut-off is given here.

What was measured:
[1] = Fraction unbound in human plasma; format: ADME, cell-free
Procedure, shortened: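 Plasma protein binding measured in mouse and human plasma and expressed as percent free.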

[2] = Aqueous solubility of the compound at pH 7.4; format: physicochemical; settings: aqueous solution
Procedure, shortened: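 Kinetic solubility measured in aqueous medium at pH 7.4.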

Plasma [3] = assay: Cmax in mouse plasma at 20 mg/kg, ip; format: ADME, organism-based; parameters: dose 20 mg/kg, route intraperitoneal; settings: in vivo
Plasma [4] = assay: Cmax in mouse plasma at 20 mg/kg, po; format: ADME, organism-based; parameters: dose 20 mg/kg, route oral; settings: in vivo
[5] = AUC (0 to 24 hrs) in mouse brain at 20 mg/kg, ip; format: ADME, organism-based; parameters: time < 24 hr, dose 20 mg/kg, route intraperitoneal
[6] = AUC (0 to 24 hrs) in mouse brain at 20 mg/kg, po; format: ADME, organism-based; parameters: time < 24 hr, dose 20 mg/kg, route oral
Plasma [7] = assay: Tmax in mouse plasma at 20 mg/kg, po; format: ADME, organism-based; settings: in vivo
Brain [8] = assay: Tmax in mouse brain at 20 mg/kg, ip; format: ADME, organism-based; settings: in vivo
Brain [9] = assay: Tmax in mouse brain at 20 mg/kg, po; format: ADME, organism-based; settings: in vivo
Brain [10] = assay: Half life in mouse brain at 20 mg/kg, ip; format: ADME, organism-based; settings: in vivo
Brain [11] = assay: Half life in mouse brain at 20 mg/kg, po; format: ADME, organism-based; settings: in vivo
HEK293 [12] = assay: Effect on basal level of polyubiquitinated protein in HEK293 cells at 1 and 10 uM incubated for 2 hrs by SDS-PAGE analysis; format: cell-based; settings: human, hek293, 2 h
Procedure, shortened: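 HEK293 cells pretreated 2 h with test compound or MG-132 (1 and 10 μM), then DMSO or cycloheximide (10 μM) added and incubated a further 6 h; final DMSO 0.2%. Lysates run on 4–15% gradient SDS-PAGE; anti-ubiquitin blot for polyubiquitinated proteins, tubulin as loading control.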

Liver = assay: Half life in human liver microsomes; format: ADME, microsome
Procedure, shortened: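 Compound stability in mouse and human liver microsomes, expressed as half-life in min.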

[13] = molecular target: Survival motor neuron protein (Homo sapiens) (UniProt Q16637); assay: Stabilization of human SMN protein expressed in HEK293 cells at 10 to 30 uM after 24 hrs by luciferase reporter gene assay; format: cell-based
Procedure, shortened: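 SMN2-luc reporter cells seeded at 25,000/well overnight, then treated 24 h with six doses (3-fold serial dilutions, top final 10 or 30 μM), 0.1% DMSO. Firefly and Renilla luciferase read by dual-luciferase assay, normalized to DMSO as percent; EC50 and maximal activation from curves. Mean ± SEM, ≥3 trials.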

Oryctolagus cuniculus = organism: Oryctolagus cuniculus; assay: Effect on proteasome in rabbit reticulocyte lysates assessed as MBP-HPV-16 E6-mediated p53 degradation at 10 and 30 uM incubated for 30 mins prior to MBP-E6 addition by Western blot analysis
Procedure, shortened: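 Purified p53 and MBP-HPV16 E6. E6 (0.1 μM) or buffer then added for 2 h at 25 °C, stopped at 75 °C. p53 read by 10% SDS-PAGE/Western (PAb1801).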

HEK293 [14] = assay: Effect on LC3-2 level in HEK293 cells at 10 uM after 8 hrs by immunoblot analysis; format: functional, cell-based; settings: Homo sapiens
Procedure, shortened: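 HEK293 cells exposed 8 h to DMSO, compound or chloroquine; LC3 and p62 assessed by immunoblot.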

CYP2A6 = molecular target: T1, CYP2A6 (Homo sapiens, UniProt P11509); assay: Inhibition of CYP2A6 (unknown origin) at 10 uM; format: ADME
T1 sequence (P11509 whole entry): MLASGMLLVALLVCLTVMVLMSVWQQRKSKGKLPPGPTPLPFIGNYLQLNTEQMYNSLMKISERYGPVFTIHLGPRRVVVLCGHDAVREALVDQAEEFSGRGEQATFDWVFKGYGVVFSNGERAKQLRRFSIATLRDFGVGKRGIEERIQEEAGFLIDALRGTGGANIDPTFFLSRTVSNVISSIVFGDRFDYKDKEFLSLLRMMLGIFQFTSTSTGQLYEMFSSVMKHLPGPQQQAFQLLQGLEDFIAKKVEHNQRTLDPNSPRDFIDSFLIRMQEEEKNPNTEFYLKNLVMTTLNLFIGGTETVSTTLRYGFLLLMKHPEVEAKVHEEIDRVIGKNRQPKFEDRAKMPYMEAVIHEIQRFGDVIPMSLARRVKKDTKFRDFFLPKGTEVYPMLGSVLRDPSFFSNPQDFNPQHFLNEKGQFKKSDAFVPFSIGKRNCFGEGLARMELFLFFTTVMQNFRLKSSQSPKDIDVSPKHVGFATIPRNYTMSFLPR

CYP2C19 = CYP2C19 (Homo sapiens, UniProt P33261); assay: Inhibition of CYP2C19 (unknown origin) at 10 uM; format: ADME
CYP2C9 = CYP2C9 (Homo sapiens, UniProt P11712); assay: Inhibition of CYP2C9 (unknown origin) at 10 uM; format: ADME
CYP3A4 = CYP3A4 (Homo sapiens, UniProt P08684); assay: Inhibition of CYP3A4 (unknown origin) at 10 uM; format: ADME
Lampyridae = assay: Effect on firefly recombinant luciferase protein
Procedure, shortened: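 Compound diluted in complete DMEM and incubated with recombinant firefly luciferase (1:10 000 in passive lysis buffer, 1 mg/mL BSA); activity read with SteadyLite reagent.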

[15] = molecular target: Survival motor neuron protein (Homo sapiens) (UniProt Q16637); assay: Stabilization of human SMN protein expressed in HEK293 cells expressing SMN2 promoter assessed as additive effect on SMN stabilization in presence of 0.1: 0.1 to 10:10 ratio of LDN-75654 to compound after 24 hrs by luciferase reporter gene assay; format: cell-based
Procedure, shortened: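 SMN2 reporter cells exposed 24 h to the two compounds alone or combined at constant ratio, DMSO held at 0.2%, and SMN-luc read. Theoretical additive effect taken as the sum of the single-agent activities.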

Renilla = assay: Effect on renilla recombinant luciferase protein expressed in HEK293 cells at 10 uM after 24 hrs in presence of 10 uM cycloheximide by renilla luciferase reporter gene assay; format: cell-based
Procedure, shortened: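 SMN2-luc reporter cells given cycloheximide (10 μM) together with compound (10 μM) or DMSO. Lysed at set time points; SMN-luc and Renilla-luc activities measured.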

[16] = molecular target: Survival motor neuron protein (Homo sapiens) (UniProt Q16637); assay: Stabilization of SMN protein in 3813T fibroblasts derived from human SMA patient assessed as increase in SMN protein level after 48 hrs by SDS-PAGE and immunoblot
[17] = molecular target: Survival motor neuron protein (Homo sapiens) (UniProt Q16637); assay: Stabilization of SMN protein in 3813T fibroblasts derived from human SMA patient assessed as increase in SMN protein level at 2 uM after 48 hrs by SDS-PAGE and immunoblot

Chain of Survival motor neuron protein (Homo sapiens) (Q16637 whole entry): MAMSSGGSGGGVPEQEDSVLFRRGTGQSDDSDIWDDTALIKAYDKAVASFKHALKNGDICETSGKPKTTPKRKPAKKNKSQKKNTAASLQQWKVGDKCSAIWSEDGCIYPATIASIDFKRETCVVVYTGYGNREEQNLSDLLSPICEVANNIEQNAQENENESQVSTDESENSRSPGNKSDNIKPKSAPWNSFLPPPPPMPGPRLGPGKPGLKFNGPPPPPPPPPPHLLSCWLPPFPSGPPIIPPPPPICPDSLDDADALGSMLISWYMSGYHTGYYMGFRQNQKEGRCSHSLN
Chain of CYP3A4 (P08684 whole entry): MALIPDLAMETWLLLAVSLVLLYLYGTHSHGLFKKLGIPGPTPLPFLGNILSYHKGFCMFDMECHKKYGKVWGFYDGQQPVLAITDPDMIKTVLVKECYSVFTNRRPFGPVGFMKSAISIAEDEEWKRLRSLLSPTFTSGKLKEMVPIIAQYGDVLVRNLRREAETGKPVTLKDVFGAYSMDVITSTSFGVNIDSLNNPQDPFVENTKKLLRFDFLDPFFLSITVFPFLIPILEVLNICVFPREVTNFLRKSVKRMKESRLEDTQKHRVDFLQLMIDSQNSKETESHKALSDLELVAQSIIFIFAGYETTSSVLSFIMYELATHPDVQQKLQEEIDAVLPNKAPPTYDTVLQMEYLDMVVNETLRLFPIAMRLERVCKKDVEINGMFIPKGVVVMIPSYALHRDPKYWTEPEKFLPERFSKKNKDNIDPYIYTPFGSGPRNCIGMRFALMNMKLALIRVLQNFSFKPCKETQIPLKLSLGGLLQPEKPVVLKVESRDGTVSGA
Chain of CYP2C19 (P33261 whole entry): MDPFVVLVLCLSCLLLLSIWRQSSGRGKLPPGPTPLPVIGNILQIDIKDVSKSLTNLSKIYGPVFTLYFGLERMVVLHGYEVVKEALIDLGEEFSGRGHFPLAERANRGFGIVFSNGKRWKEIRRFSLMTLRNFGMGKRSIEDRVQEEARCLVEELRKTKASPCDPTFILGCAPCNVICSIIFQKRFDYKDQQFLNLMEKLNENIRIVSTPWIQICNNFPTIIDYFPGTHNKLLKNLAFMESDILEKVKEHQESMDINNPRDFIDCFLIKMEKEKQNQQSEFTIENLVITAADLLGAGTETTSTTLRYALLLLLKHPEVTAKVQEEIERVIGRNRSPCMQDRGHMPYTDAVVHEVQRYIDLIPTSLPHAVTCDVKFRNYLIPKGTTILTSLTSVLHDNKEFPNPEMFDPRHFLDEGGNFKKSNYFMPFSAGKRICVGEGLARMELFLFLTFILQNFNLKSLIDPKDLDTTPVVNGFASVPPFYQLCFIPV
Chain of CYP2C9 (P11712 whole entry): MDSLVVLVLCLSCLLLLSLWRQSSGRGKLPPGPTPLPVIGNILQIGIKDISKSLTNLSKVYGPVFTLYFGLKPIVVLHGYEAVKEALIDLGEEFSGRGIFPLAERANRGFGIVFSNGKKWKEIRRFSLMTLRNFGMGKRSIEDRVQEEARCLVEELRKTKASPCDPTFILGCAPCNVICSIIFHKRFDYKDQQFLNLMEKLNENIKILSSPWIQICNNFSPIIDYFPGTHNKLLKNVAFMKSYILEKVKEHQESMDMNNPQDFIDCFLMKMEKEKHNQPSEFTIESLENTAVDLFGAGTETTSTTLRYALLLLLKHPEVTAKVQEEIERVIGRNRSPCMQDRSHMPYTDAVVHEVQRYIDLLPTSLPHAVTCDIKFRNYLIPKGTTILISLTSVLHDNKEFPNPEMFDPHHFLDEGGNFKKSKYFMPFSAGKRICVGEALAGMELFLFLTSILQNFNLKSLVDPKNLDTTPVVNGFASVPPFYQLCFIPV

- fraction unbound [1]: 0.035
- solubility kinetic [2]: 31 µM (≈ 10.1 µg/mL)
- Cmax (Plasma [3]): 7660 ng/mL
- Cmax (Plasma [4]): 286 ng/mL
- AUC(0-t) at 24 h [5]: 51300 ng·h/mL
- AUC(0-t) at 24 h [6]: 2220 ng·h/mL
- Tmax (Plasma [7]): 30 min
- Tmax (Brain [8]): 30 min
- Tmax (Brain [9]): 30 min
- t1/2 (Brain [10]): 1.9 h
- t1/2 (Brain [11]): 2.8 h
- t1/2 (Liver): > 120 min
- Activity (Oryctolagus cuniculus): inactive
- inhibition at 10 µM (CYP2A6): < 50%
- inhibition at 10 µM (CYP2C19): < 50%
- inhibition at 10 µM (CYP2C9): < 50%
- inhibition at 10 µM (CYP3A4): < 50%
- Activity (Lampyridae): inactive
SMILES: O=C(Nc1ncc(C2(O)CCC2)s1)c1ccc(F)c(Cl)c1
- Activity (HEK293 [12]): Non-Toxic
- Activity [13]: Active
- Activity (HEK293 [14]): inactive
- Activity [15]: inactive
- Activity (Renilla): inactive
- Activity [16]: Dose-dependent effect
- fold change (FC) [17]: 2
